Results as given in ChEMBL document CHEMBL4376844, “A Novel Decalin-Based Bicyclic Scaffold for FKBP51-Selective Ligands” (J Med Chem, 2020).
Active and inactive are the calls of the source. The rule behind the calls is not given here.

How the values were obtained:
KB [1] = assay: Induction of apoptosis in human KB/HeLa cells overexpressing FKBP51 assessed as late apoptotic cells at 50 uM incubated for 40 hrs by AnnexinV-FITC and propidium iodide staining based flow cytometry analysis (reference value: 3.4%); format: functional
KB [2] = assay: Induction of apoptosis in human KB/HeLa cells overexpressing FKBP51 assessed as increase in early apoptotic cells incubated for 40 hrs by annexin V and propidium iodide based flow cytometry analysis; format: functional, cell-based
[3] = molecular target: T1, Peptidyl-prolyl cis-trans isomerase FKBP5 (Homo sapiens, UniProt Q13451); assay: Inhibition of human full length N-terminal His-tagged/C-terminal FLAG tagged FKBP51 expressed in Escherichia coli BL21 (DE3) cells incubated for 30 mins by competitive fluorescence polarization assay
T1 sequence (Q13451 whole entry): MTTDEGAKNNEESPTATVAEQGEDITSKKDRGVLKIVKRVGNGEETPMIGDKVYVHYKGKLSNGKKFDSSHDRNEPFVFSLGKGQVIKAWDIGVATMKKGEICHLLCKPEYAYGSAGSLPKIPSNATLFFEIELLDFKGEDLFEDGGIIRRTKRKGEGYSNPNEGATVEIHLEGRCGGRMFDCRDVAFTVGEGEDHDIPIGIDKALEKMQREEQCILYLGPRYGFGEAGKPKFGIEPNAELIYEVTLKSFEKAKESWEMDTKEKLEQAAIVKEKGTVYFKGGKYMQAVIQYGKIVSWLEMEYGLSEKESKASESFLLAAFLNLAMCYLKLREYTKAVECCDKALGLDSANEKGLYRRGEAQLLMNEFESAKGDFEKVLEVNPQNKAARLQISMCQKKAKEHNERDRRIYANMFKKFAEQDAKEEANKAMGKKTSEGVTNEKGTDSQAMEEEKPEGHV

KB [4] = assay: Induction of apoptosis in human KB/HeLa cells overexpressing FKBP51 assessed as early apoptotic cells at 50 uM incubated for 40 hrs by AnnexinV-FITC and propidium iodide staining based flow cytometry analysis (reference value: 3.5%); format: functional
KB [5] = assay: Induction of apoptosis in human KB/HeLa cells overexpressing FKBP51 assessed as necrotic cells at 25 uM incubated for 40 hrs by AnnexinV-FITC and propidium iodide staining based flow cytometry analysis (reference value: 5.4%); format: functional
KB [6] = assay: Induction of apoptosis in human KB/HeLa cells overexpressing FKBP51 assessed as viable cells at 25 uM incubated for 40 hrs by AnnexinV-FITC and propidium iodide staining based flow cytometry analysis (reference value: 87.7%); format: functional; settings: read-out: Activity
KB [7] = assay: Induction of apoptosis in human KB/HeLa cells overexpressing FKBP51 assessed as viable cells at 50 uM incubated for 40 hrs by AnnexinV-FITC and propidium iodide staining based flow cytometry analysis (reference value: 87.7%); format: functional; settings: read-out: Activity
KB [8] = assay: Cytotoxicity against human KB/HeLa cells overexpressing FKBP51 assessed as induction of cell death by measuring hypodiploid cells at 6 uM incubated for 72 hrs by propidium iodide based flow cytometry analysis (reference value: 4.7%); format: functional
KB [9] = assay: Induction of apoptosis in human KB/HeLa cells overexpressing FKBP51 assessed as necrotic cells at 12 uM incubated for 40 hrs by AnnexinV-FITC and propidium iodide staining based flow cytometry analysis (reference value: 5.4%); format: functional
HeLa = assay: Induction of apoptosis in human HeLa cells expressing low leves of FKBP51 at 50 uM incubated for 40 hrs by AnnexinV-FITC and propidium iodide staining based flow cytometry analysis; format: functional, cell-based
KB [10] = assay: Cytotoxicity against human KB/HeLa cells overexpressing FKBP51 assessed as induction of cell death by measuring hypodiploid cells at 1 uM incubated for 72 hrs by propidium iodide based flow cytometry analysis (reference value: 4.7%); format: functional
KB [11] = assay: Induction of apoptosis in human KB/HeLa cells overexpressing FKBP51 assessed as viable cells at 12 uM incubated for 40 hrs by AnnexinV-FITC and propidium iodide staining based flow cytometry analysis (reference value: 87.7%); format: functional; settings: read-out: Activity
KB [12] = assay: Induction of apoptosis in human KB/HeLa cells overexpressing FKBP51 assessed as early apoptotic cells at 12 uM incubated for 40 hrs by AnnexinV-FITC and propidium iodide staining based flow cytometry analysis (reference value: 3.5%); format: functional
KB [13] = assay: Cytotoxicity against human KB/HeLa cells overexpressing FKBP51 assessed as induction of cell death incubated for 72 hrs by propidium iodide based flow cytometry analysis; format: functional
Summary of the method: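 KB cells exposed to a range of compound doses for 72 h. 1×10^5 cells washed in PBS, then permeabilized in 0.1% sodium citrate, 0.1% Triton X-100 and 50 µg/mL propidium iodide for 30 min at 4°C in the dark. Nuclear DNA content read by flow cytometry on a log scale with debris gated out by forward scatter; % hypodiploid nuclei taken as dead cells. Four experiments, each in triplicate.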

KB [14] = assay: Induction of apoptosis in human KB/HeLa cells overexpressing FKBP51 assessed as early apoptotic cells at 25 uM incubated for 40 hrs by AnnexinV-FITC and propidium iodide staining based flow cytometry analysis (reference value: 3.5%); format: functional
KB [15] = assay: Induction of apoptosis in human KB/HeLa cells overexpressing FKBP51 assessed as late apoptotic cells at 25 uM incubated for 40 hrs by AnnexinV-FITC and propidium iodide staining based flow cytometry analysis (reference value: 3.4%); format: functional
KB [16] = assay: Cytotoxicity against human KB/HeLa cells overexpressing FKBP51 assessed as induction of cell death by measuring hypodiploid cells at 60 uM incubated for 72 hrs by propidium iodide based flow cytometry analysis (reference value: 4.7%); format: functional
[17] = molecular target: T2, Peptidyl-prolyl cis-trans isomerase FKBP4 (Homo sapiens, UniProt Q02790); assay: Inhibition of human full length N-terminal His-tagged/C-terminal FLAG tagged FKBP52 expressed in Escherichia coli BL21 (DE3) cells incubated for 30 mins by competitive fluorescence polarization assay; settings: 0.5 h
T2 sequence (Q02790 whole entry): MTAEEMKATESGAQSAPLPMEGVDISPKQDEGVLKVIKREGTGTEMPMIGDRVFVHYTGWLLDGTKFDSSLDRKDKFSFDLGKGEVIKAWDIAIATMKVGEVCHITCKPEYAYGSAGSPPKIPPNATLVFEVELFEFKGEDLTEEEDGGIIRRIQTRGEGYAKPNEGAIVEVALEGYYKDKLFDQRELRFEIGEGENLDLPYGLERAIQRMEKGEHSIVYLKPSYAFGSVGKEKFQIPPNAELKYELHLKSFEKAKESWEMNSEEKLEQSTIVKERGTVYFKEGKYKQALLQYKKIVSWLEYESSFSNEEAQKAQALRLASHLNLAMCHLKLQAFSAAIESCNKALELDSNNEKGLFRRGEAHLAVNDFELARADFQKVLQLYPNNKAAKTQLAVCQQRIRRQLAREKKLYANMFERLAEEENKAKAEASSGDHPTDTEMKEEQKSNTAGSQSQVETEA

KB [18] = assay: Induction of apoptosis in human KB/HeLa cells overexpressing FKBP51 assessed as necrotic cells at 50 uM incubated for 40 hrs by AnnexinV-FITC and propidium iodide staining based flow cytometry analysis (reference value: 5.4%); format: functional
KB [19] = assay: Cytotoxicity against human KB/HeLa cells overexpressing FKBP51 assessed as induction of cell death by measuring hypodiploid cells at 20 uM incubated for 72 hrs by propidium iodide based flow cytometry analysis (reference value: 4.7%); format: functional
KB [20] = assay: Induction of apoptosis in human KB/HeLa cells overexpressing FKBP51 assessed as late apoptotic cells at 12 uM incubated for 40 hrs by AnnexinV-FITC and propidium iodide staining based flow cytometry analysis (reference value: 3.4%); format: functional
KB [21] = assay: Induction of apoptosis in human KB/HeLa cells overexpressing FKBP51 assessed as necrotic cells at 1 uM incubated for 40 hrs by AnnexinV-FITC and propidium iodide staining based flow cytometry analysis (reference value: 5.4%); format: functional
KB [22] = assay: Induction of apoptosis in human KB/HeLa cells overexpressing FKBP51 assessed as viable cells at 1 uM incubated for 40 hrs by AnnexinV-FITC and propidium iodide staining based flow cytometry analysis (reference value: 87.7%); format: functional; settings: read-out: Activity
KB [23] = assay: Induction of apoptosis in human KB/HeLa cells overexpressing FKBP51 assessed as early apoptotic cells at 1 uM incubated for 40 hrs by AnnexinV-FITC and propidium iodide staining based flow cytometry analysis (reference value: 3.5%); format: functional
KB [24] = assay: Induction of apoptosis in human KB/HeLa cells overexpressing FKBP51 assessed as late apoptotic cells at 1 uM incubated for 40 hrs by AnnexinV-FITC and propidium iodide staining based flow cytometry analysis (reference value: 3.4%); format: functional

**Q.** Which results are given for `COc1ccc(CCC(OC(=O)C2CCCCN2C(=O)[C@@H]2C[C@@H](O)[C@@H](O)[C@@H]3CCCC[C@H]32)c2cccc(OCCN3CCOCC3)c2)cc1OC` (single isomer, unassigned)?
**A.** Activity (KB [1]): 11.4%; Activity (KB [2]): Dose-dependent effect; Ki [3]: 0.28 µM; Activity (KB [4]): 21.7%; Activity (KB [5]): 6.8%; viability at 25 µM (KB [6]): 72.5%; viability at 50 µM (KB [7]): 58.9%; Activity (KB [8]): 11.6%; Activity (KB [9]): 9.6%; Activity (HeLa): Active; Activity (KB [10]): 5.6%; viability at 12 µM (KB [11]): 73.7%; Activity (KB [12]): 10.1%; Activity (KB [13]): Dose-dependent effect; Activity (KB [14]): 11.1%; Activity (KB [15]): 9.6%; Activity (KB [16]): 26.1%; inhibition (INH) [17]: Not Active; Activity (KB [18]): 8.1%; Activity (KB [19]): 15.3%; Activity (KB [20]): 6.6%

**Q.** For `COc1ccc(CC[C@@H](OC(=O)[C@@H]2CCCCN2C(=O)[C@H](c2cc(OC)c(OC)c(OC)c2)C2CCCCC2)c2cccc(OCC(=O)O)c2)cc1OC`, which Activity (KB [21]) is on record?
**A.** Its Activity is 2.1%.

**Q.** What about the viability at 1 µM (KB [22]) of the same compound?
**A.** The viability at 1 µM was 65.1%.

**Q.** And the Activity (KB [23])?
**A.** Its Activity is 20.2%.

**Q.** And the Activity (KB [24])?
**A.** The Activity was 12.6%.
